Experimental data as given in ChEMBL document CHEMBL1139655, “Antimicrobial beta-peptoids by a block synthesis approach” (2006).
Converted amounts (≈) assume the structure as drawn.

Tested on: Escherichia coli
Assay: Antimicrobial activity against Escherichia coli ATCC 25922
Assay type: functional
Summary of the method: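 Broth microdilution in trypticase soy broth; 2-fold serial dilutions giving final 512 to 1 µg/mL. Inoculum E. coli ATCC 25922 in TSB, final […] as printed. Incubated 37 °C for 24 h in plate reader, OD600 read every 20 min. MIC taken as lowest concentration preventing growth at 24 h.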

Row | SMILES | MIC [µg/mL]
1 | CC(=O)NCCC(=O)N(CCC(=O)N(CCCCN)CCC(=O)NCCC(=O)N(CCC(=O)N(CCCCN)CCC(=O)N[C@@H](CCCCN)C(N)=O)CC(C)C)CC(C)C | > 512
2 | CC(=O)N(CCC(=O)N(CCN)CCC(=O)N(CCN)CCC(=O)N(CCC(=O)N(CCN)CCC(=O)N(CCN)CCC(=O)N[C@@H](CCCCN)C(N)=O)CC(C)C)CC(C)C | > 512
3 | CC(=O)N(CCC(=O)N(CCCN(C)C)CCC(=O)N(CCC(=O)N(CCC(=O)N(CCCN(C)C)CCC(=O)N(CCC(=O)N(CCC(=O)N(CCCN(C)C)CCC(=O)N(CCC(=O)N[C@@H](CCCCN)C(N)=O)CC(C)C)Cc1ccccc1)CC(C)C)Cc1ccccc1)CC(C)C)Cc1ccccc1 | 128 (≈ 84.1 µM)
4 | CC(=O)N(CCC(=O)N(CCC(=O)N(CCN)CCC(=O)N(CCC(=O)N(CCC(=O)N(CCN)CCC(=O)N(CCC(=O)N(CCC(=O)N(CCN)CCC(=O)N(CCC(=O)N(CCC(=O)N(CCN)CCC(=O)N[C@@H](CCCCN)C(N)=O)CC(C)C)CC(C)C)CC(C)C)CC(C)C)CC(C)C)CC(C)C)CC(C)C)CC(C)C | 256 (≈ 154 µM)
5 | CC(=O)N(CCC(=O)N(CCCN(C)C)CCC(=O)N(CCC(=O)N(CCC(=O)N(CCCN(C)C)CCC(=O)N(CCC(=O)N(CCC(=O)N(CCCN(C)C)CCC(=O)N(CCC(=O)N(CCC(=O)N(CCCN(C)C)CCC(=O)N(CCC(=O)N(CCC(=O)N(CCCN(C)C)CCC(=O)N(CCC(=O)N[C@@H](CCCCN)C(N)=O)CC(C)C)Cc1ccccc1)CC(C)C)Cc1ccccc1)CC(C)C)Cc1ccccc1)CC(C)C)Cc1ccccc1)CC(C)C)Cc1ccccc1 | 128 (≈ 53.1 µM)
6 | CC(=O)N(CCC(=O)N(CCC(=O)N(CCN)CCC(=O)N(CCC(=O)N(CCC(=O)N(CCN)CCC(=O)N(CCC(=O)N(CCC(=O)N(CCN)CCC(=O)N(CCC(=O)N(CCC(=O)N(CCN)CCC(=O)N(CCC(=O)N(CCC(=O)N(CCN)CCC(=O)N[C@@H](CCCCN)C(N)=O)CC(C)C)CC(C)C)CC(C)C)CC(C)C)CC(C)C)CC(C)C)CC(C)C)CC(C)C)CC(C)C)CC(C)C | 256 (≈ 126 µM)
7 | CC(=O)N(CCC(=O)N(CCC(=O)N(CCCN(C)C)CCC(=O)N(CCC(=O)N(CCC(=O)N(CCCN(C)C)CCC(=O)N(CCC(=O)N(CCC(=O)N(CCCN(C)C)CCC(=O)N[C@@H](CCCCN)C(N)=O)CC(C)C)Cc1ccccc1)CC(C)C)Cc1ccccc1)CC(C)C)Cc1ccccc1 | 512 (≈ 337 µM)
8 | CC(=O)NCCC(=O)N(CCC(=O)N(CCN)CCC(=O)NCCC(=O)N(CCC(=O)N(CCN)CCC(=O)NCCC(=O)N(CCC(=O)N(CCN)CCC(=O)NCCC(=O)N(CCC(=O)N(CCN)CCC(=O)NCCC(=O)N(CCC(=O)N(CCN)CCC(=O)N[C@@H](CCCCN)C(N)=O)CC(C)C)CC(C)C)CC(C)C)CC(C)C)CC(C)C | 256 (≈ 146 µM)
9 | CC(=O)N(CCC(=O)N(CCC(=O)N(CCCCN)CCC(=O)N[C@@H](CCCCN)C(N)=O)CC(C)C)CC(C)C | > 512
10 | CC(=O)N(CCC(=O)N(CCC(=O)N(CCCCN)CCC(=O)N(CCC(=O)N(CCC(=O)N(CCCCN)CCC(=O)N[C@@H](CCCCN)C(N)=O)CC(C)C)CC(C)C)CC(C)C)CC(C)C | > 512
11 | CC(=O)N(CCC(=O)N(CCC(=O)N(CCCCN)CCC(=O)N(CCC(=O)N(CCC(=O)N(CCCCN)CCC(=O)N(CCC(=O)N(CCC(=O)N(CCCCN)CCC(=O)N[C@@H](CCCCN)C(N)=O)CC(C)C)CC(C)C)CC(C)C)CC(C)C)CC(C)C)CC(C)C | > 512
12 | CC(=O)N(CCC(=O)N(CCC(=O)N(CCN)CCC(=O)N(CCC(=O)N(CCC(=O)N(CCN)CCC(=O)N(CCC(=O)N(CCC(=O)N(CCN)CCC(=O)N[C@@H](CCCCN)C(N)=O)CC(C)C)CC(C)C)CC(C)C)CC(C)C)CC(C)C)CC(C)C | > 512
13 | CC(=O)NCCC(=O)N(CCC(=O)N(CCCCN)CCC(=O)NCCC(=O)N(CCC(=O)N(CCCCN)CCC(=O)NCCC(=O)N(CCC(=O)N(CCCCN)CCC(=O)N[C@@H](CCCCN)C(N)=O)CC(C)C)CC(C)C)CC(C)C | 512 (≈ 424 µM)
14 | CC(=O)N(CCC(=O)N(CCC(=O)N(CCCN(C)C)CCC(=O)N(CCC(=O)N(CCC(=O)N(CCCN(C)C)CCC(=O)N(CCC(=O)N(CCC(=O)N(CCCN(C)C)CCC(=O)N(CCC(=O)N(CCC(=O)N(CCCN(C)C)CCC(=O)N[C@@H](CCCCN)C(N)=O)CC(C)C)Cc1ccccc1)CC(C)C)Cc1ccccc1)CC(C)C)Cc1ccccc1)CC(C)C)Cc1ccccc1 | 128 (≈ 65.1 µM)

The remaining lines, values ahead:

Row | MIC [µg/mL] | SMILES
15 | 128 (≈ 44.8 µM) | CC(=O)N(CCC(=O)N(CCCN(C)C)CCC(=O)N(CCC(=O)N(CCC(=O)N(CCCN(C)C)CCC(=O)N(CCC(=O)N(CCC(=O)N(CCCN(C)C)CCC(=O)N(CCC(=O)N(CCC(=O)N(CCCN(C)C)CCC(=O)N(CCC(=O)N(CCC(=O)N(CCCN(C)C)CCC(=O)N(CCC(=O)N(CCC(=O)N(CCCN(C)C)CCC(=O)N(CCC(=O)N[C@@H](CCCCN)C(N)=O)CC(C)C)Cc1ccccc1)CC(C)C)Cc1ccccc1)CC(C)C)Cc1ccccc1)CC(C)C)Cc1ccccc1)CC(C)C)Cc1ccccc1)CC(C)C)Cc1ccccc1
16 | 128 (≈ 53.9 µM) | CC(=O)NCCC(=O)N(CCC(=O)N(CCN)CCC(=O)NCCC(=O)N(CCC(=O)N(CCN)CCC(=O)NCCC(=O)N(CCC(=O)N(CCN)CCC(=O)NCCC(=O)N(CCC(=O)N(CCN)CCC(=O)NCCC(=O)N(CCC(=O)N(CCN)CCC(=O)NCCC(=O)N(CCC(=O)N(CCN)CCC(=O)NCCC(=O)N(CCC(=O)N(CCN)CCC(=O)N[C@@H](CCCCN)C(N)=O)CC(C)C)CC(C)C)CC(C)C)CC(C)C)CC(C)C)CC(C)C)CC(C)C
17 | > 512 | CC(=O)NCCC(=O)N(CCC(=O)N(CCCN(C)C)CCC(=O)NCCC(=O)N(CCC(=O)N(CCCN(C)C)CCC(=O)NCCC(=O)N(CCC(=O)N(CCCN(C)C)CCC(=O)NCCC(=O)N(CCC(=O)N(CCCN(C)C)CCC(=O)NCCC(=O)N(CCC(=O)N(CCCN(C)C)CCC(=O)NCCC(=O)N(CCC(=O)N(CCCN(C)C)CCC(=O)NCCC(=O)N(CCC(=O)N(CCCN(C)C)CCC(=O)NCCC(=O)N(CCC(=O)N(CCCN(C)C)CCC(=O)N[C@@H](CCCCN)C(N)=O)CC(C)C)CC(C)C)CC(C)C)CC(C)C)CC(C)C)CC(C)C)CC(C)C)CC(C)C
18 | 128 (≈ 53.1 µM) | CC(=O)N(CCC(=O)N(CCC(=O)N(CCCN(C)C)CCC(=O)N(CCC(=O)N(CCC(=O)N(CCCN(C)C)CCC(=O)N(CCC(=O)N(CCC(=O)N(CCCN(C)C)CCC(=O)N(CCC(=O)N(CCC(=O)N(CCCN(C)C)CCC(=O)N(CCC(=O)N(CCC(=O)N(CCCN(C)C)CCC(=O)N[C@@H](CCCCN)C(N)=O)CC(C)C)Cc1ccccc1)CC(C)C)Cc1ccccc1)CC(C)C)Cc1ccccc1)CC(C)C)Cc1ccccc1)CC(C)C)Cc1ccccc1
19 | > 512 | CC(=O)NCCC(=O)N(CCC(=O)N(CCCN(C)C)CCC(=O)NCCC(=O)N(CCC(=O)N(CCCN(C)C)CCC(=O)NCCC(=O)N(CCC(=O)N(CCCN(C)C)CCC(=O)NCCC(=O)N(CCC(=O)N(CCCN(C)C)CCC(=O)NCCC(=O)N(CCC(=O)N(CCCN(C)C)CCC(=O)N[C@@H](CCCCN)C(N)=O)CC(C)C)CC(C)C)CC(C)C)CC(C)C)CC(C)C
20 | 256 (≈ 95.3 µM) | CC(=O)NCCC(=O)N(CCC(=O)N(CCN)CCC(=O)NCCC(=O)N(CCC(=O)N(CCN)CCC(=O)NCCC(=O)N(CCC(=O)N(CCN)CCC(=O)NCCC(=O)N(CCC(=O)N(CCN)CCC(=O)NCCC(=O)N(CCC(=O)N(CCN)CCC(=O)NCCC(=O)N(CCC(=O)N(CCN)CCC(=O)NCCC(=O)N(CCC(=O)N(CCN)CCC(=O)NCCC(=O)N(CCC(=O)N(CCN)CCC(=O)N[C@@H](CCCCN)C(N)=O)CC(C)C)CC(C)C)CC(C)C)CC(C)C)CC(C)C)CC(C)C)CC(C)C)CC(C)C
21 | > 512 | CC(=O)NCCC(=O)N(CCC(=O)N(CCCN(C)C)CCC(=O)NCCC(=O)N(CCC(=O)N(CCCN(C)C)CCC(=O)NCCC(=O)N(CCC(=O)N(CCCN(C)C)CCC(=O)NCCC(=O)N(CCC(=O)N(CCCN(C)C)CCC(=O)NCCC(=O)N(CCC(=O)N(CCCN(C)C)CCC(=O)NCCC(=O)N(CCC(=O)N(CCCN(C)C)CCC(=O)NCCC(=O)N(CCC(=O)N(CCCN(C)C)CCC(=O)N[C@@H](CCCCN)C(N)=O)CC(C)C)CC(C)C)CC(C)C)CC(C)C)CC(C)C)CC(C)C)CC(C)C
